Assay [1] in a line: In vitro Natural Killer cell activity (Activation of murine splenocyte NK cells by its ability to lyze YAC-1 target cells in chromium release assay) relative to interleukin 2; Range 0-20%. In kind it is functional, Mus musculus. An outline of the steps: (§1)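 Spleens from female C57BL/6 (H-2b) mice, 6–8 weeks old, homogenized in RPMI 1640 with 10% FCS and 2 mM L-glutamine. Mononuclear cells isolated on a Lympholyte M gradient (800g, 20 min), washed in PBS, viability checked by trypan blue. 5×10^5 splenocytes with compound incubated 4 h with 5×10^3 51Cr-labelled YAC-1 cells; % specific lysis from released chromium. Compounds tested at 10^-4–10^-12 M. Peak activity scored relative to IL 2 (100%) in 20% bands. Actives run 2–5 times, inactives once.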

The species named for assay [2] is Mus musculus. As to the kind of experiment: Peak or the range of peak activity relative to positive IL 2 control; Range 10e-12-10e-4. It is filed as functional. An outline of the steps:
as §1

A short description of assay [3]: In vitro Natural Killer cell activity (Activation of murine splenocyte NK cells by its ability to lyze YAC-1 target cells in chromium release assay) relative to interleukin 2 at 10E-4 to 10E-12 M conc; Range 61-80%. In kind it is functional, Mus musculus. In short, it runs like this: as §1
The species entered for assay [4] is Mus musculus. As to the kind of experiment: Peak or the range of peak activity relative to positive IL 2 control; Range 10e-12-10e-5. In kind it is functional. An outline of the steps:
as §1

Assay [5] can be described thus: In vitro Natural Killer cell activity (Activation of murine splenocyte NK cells by its ability to lyze YAC-1 target cells in chromium release assay) relative to interleukin 2 at 10E-6 to 10E-12 M conc; Range 21-40%. It is filed as functional, Mus musculus. In short, it runs like this:
as §1

Assay [6] can be described thus: In vitro Natural Killer cell activity (Activation of murine splenocyte NK cells by its ability to lyze YAC-1 target cells in chromium release assay) relative to interleukin 2 at 10E-4 to 10E-12 M conc; Range 41-60%. It is filed as functional, Mus musculus. An outline of the steps:
as §1

The nature of assay [7]: In vitro Natural Killer cell activity (Activation of murine splenocyte NK cells by its ability to lyze YAC-1 target cells in chromium release assay) relative to interleukin 2 at 10E-4 to 10E-12 M conc. In kind it is functional, Mus musculus. In short, it runs like this: as §1
Assay [8] is described as follows: In vitro Natural Killer cell activity (Activation of murine splenocyte NK cells by its ability to lyze YAC-1 target cells in chromium release assay) relative to interleukin 2 at 10E-4 to 10E-10 M conc; Range 41-60%. In kind it is functional, Mus musculus. In short, it runs like this: as §1
Assay [9] can be described thus: In vitro Natural Killer cell activity (Activation of murine splenocyte NK cells by its ability to lyze YAC-1 target cells in chromium release assay) relative to interleukin 2 at 10E-8 to 10E-12 M conc; Range 41-60%. It is filed as functional, Mus musculus. In short, it runs like this: as §1
A short description of assay [10]: In vitro Natural Killer cell activity (Activation of murine splenocyte NK cells by its ability to lyze YAC-1 target cells in chromium release assay) relative to interleukin 2 at 10E-4 to 10E-12 M conc; Range 81-100%. It is filed as functional, Mus musculus. In short, it runs like this:
as §1

The nature of assay [11]: In vitro Natural Killer cell activity (Activation of murine splenocyte NK cells by its ability to lyze YAC-1 target cells in chromium release assay) relative to interleukin 2 at 10e-4; Range 101-120%.

For `CC(=O)OCCCCCCNC(=O)[C@@H](CCC(N)=O)NC(=O)[C@H](C)N`, in assay [1], the Stimulation was determined as 0%.

As to `CC1OC(OCCCCCCNC(=O)[C@H](CCC(N)=O)NC(=O)[C@H](C)N)C(O)C(O)C1O` (stereo partly drawn), the Concentration in assay [2] and in assay [4] was 10 pM throughout. This molecule also returned a Stimulation in assay [3] of 61%.

The molecule `CC[C@H](C)[C@H](N)C(=O)N1CCC[C@H]1C(=O)NCCCCCCO` registered a Stimulation in assay [5] of 21%.

In turn, `C[C@H](N)C(=O)N[C@@H](CCC(N)=O)C(=O)NCCCCCCO` came in with a Stimulation in assay [6] of 41%.

Turning to `CC1OC(OCCCCCCNC(=O)[C@@H]2CCCN2C(=O)[C@H](C)N)C(O)C(O)C1O` (stereo partly drawn), the Stimulation in assay [7] was 0%.

Molecule `O=C1CC[C@@H](C(=O)NCCCCCCO)N1` showed a Stimulation in [3] of 61%. For the same molecule, in [4], the Concentration worked out at 10 pM.

Consider `CC[C@@H](C)[C@H](N)C(=O)N1CCC[C@H]1C(=O)NCCCCCCOC1OC(C)C(O)C(O)C1O` (stereo partly drawn), for which, in assay [7], the Stimulation is reported as 0%.

The molecule `C[C@@H](N)C(=O)N[C@@H](CCC(N)=O)C(=O)NCCCCCCCCCCCCO` returned a Stimulation in assay [8] of 41%.

For the molecule `C[C@H](N)C(=O)N[C@H](CCC(N)=O)C(=O)NCCCCCCO`, the Stimulation in assay [9] came out at 41%.

`CC1OC(OCCCCCCNC(=O)[C@H](CCC(N)=O)NC(=O)[C@H](N)C(C)C)C(O)C(O)C1O` (stereo partly drawn) displayed a Stimulation in assay [6] of 41%. The molecule also registered a Concentration in [2] of 10 pM.

`CC1OC(OCCCCCCNC(=O)[C@@H]2CCC(=O)N2)C(O)C(O)C1O` (stereo partly drawn): the Stimulation in assay [7] was 0%.

`CC1OC(OCCc2ccc(NC(=O)[C@H](CCC(N)=O)NC(=O)[C@@H](C)N)cc2)C(O)C(O)C1O` (stereo partly drawn) displayed a Stimulation in [7] of 0%.

The molecule `C=CCn1c(=O)n([C@@H]2O[C@H](CO)[C@@H](O)[C@H]2O)c2nc(N)[nH]c(=O)c21` [LOXORIBINE] registered a Stimulation in assay [7] of 0%.

With `NC(=O)CC[C@H](N)C(=O)NCCCCCCO`, the Stimulation in assay [1] came to 0%.

In assay [7], `CC1OC(OCCCCCCNC(=O)[C@@H](CCC(N)=O)NC(=O)[C@H](C)N)C(O)C(O)C1O` (stereo partly drawn) displayed a Stimulation of 0%.

As to `C[C@@H](N)C(=O)N[C@@H](CCC(N)=O)C(=O)NCCCCCCO[C@H]1O[C@H](CO)[C@H](O)[C@@H](O)[C@H]1O`, the Stimulation in assay [10] stood at 0%.

As for `CC1OC(OCCCCCCNC(=O)[C@H](CCC(=O)O)NC(=O)[C@H](C)N)C(O)C(O)C1O` (stereo partly drawn), the Stimulation in assay [6] is listed as 41%.

As for `C[C@@H](N)C(=O)N[C@@H](CCC(N)=O)C(=O)NCCCCCCCl`, the Stimulation in [1] amounted to 0%.

The molecule `C[C@@H](N)C(=O)N[C@@H](CCC(N)=O)C(=O)NCCCCCCN` yielded a Stimulation in [11] of 101%.

The values above are taken from ChEMBL document CHEMBL1131621, “Synthesis and activity of dipeptides, linked to targeting ligands, as specific NK cell enhancers” (1998).
